# Measurements: PubChem BioAssay
# Active and inactive are the calls of the source.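 How the source made its calls, unless noted: active means Her2 level under about 52% in both replicate screens, with viability over 70% of control (limit read from the data); inconclusive means Her2 under the limit in one screen only, or viability under 70%; inactive means Her2 level above the set limit.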
# How the values were obtained:
# [1] = biological target: Pantothenate synthetase (Mycobacterium tuberculosis (strain ATCC 25618 / H37Rv)) (UniProt P9WIL5); test: Recombinant Mtb pantothenate synthetase (PanC) inhibitors, coupled enzyme, confirmatory (AID 375; call rule not given here;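 further: 0% = full reaction with vehicle and 100% = no enzyme background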); conditions: coupled enzyme assay; at 10 µM, stronger effect = higher value
# Chain of Pantothenate synthetase (Mycobacterium tuberculosis (strain ATCC 25618 / H37Rv)) (P9WIL5 whole entry, looked up): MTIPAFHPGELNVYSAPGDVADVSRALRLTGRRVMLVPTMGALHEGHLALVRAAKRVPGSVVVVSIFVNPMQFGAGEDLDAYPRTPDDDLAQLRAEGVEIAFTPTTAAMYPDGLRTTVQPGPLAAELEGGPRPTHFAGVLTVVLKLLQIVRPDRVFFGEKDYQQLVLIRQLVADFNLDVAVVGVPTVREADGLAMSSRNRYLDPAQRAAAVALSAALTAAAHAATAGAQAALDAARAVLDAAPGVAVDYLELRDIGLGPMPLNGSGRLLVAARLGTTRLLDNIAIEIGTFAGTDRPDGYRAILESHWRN
# [2] = reducers of endogenous Her2 protein level, primary screen, SKBR3 breast tumor cells, AlphaScreen, ATP viability (AID 461); conditions: 18-24 h, measured here: SKBR3 viability, ATP luminescence, at 10 µM;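 on Her2 level: lower value means less Her2 protein in the cells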;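 on viability: percent of carrier control wells set as 100% viability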
# [3] = biological target: Receptor tyrosine-protein kinase erbB-2 (Homo sapiens) (UniProt P04626); test: as above; conditions: 18-24 h, at 10 µM, stronger effect = lower value
# Chain of Receptor tyrosine-protein kinase erbB-2 (Homo sapiens) (P04626 whole entry, looked up): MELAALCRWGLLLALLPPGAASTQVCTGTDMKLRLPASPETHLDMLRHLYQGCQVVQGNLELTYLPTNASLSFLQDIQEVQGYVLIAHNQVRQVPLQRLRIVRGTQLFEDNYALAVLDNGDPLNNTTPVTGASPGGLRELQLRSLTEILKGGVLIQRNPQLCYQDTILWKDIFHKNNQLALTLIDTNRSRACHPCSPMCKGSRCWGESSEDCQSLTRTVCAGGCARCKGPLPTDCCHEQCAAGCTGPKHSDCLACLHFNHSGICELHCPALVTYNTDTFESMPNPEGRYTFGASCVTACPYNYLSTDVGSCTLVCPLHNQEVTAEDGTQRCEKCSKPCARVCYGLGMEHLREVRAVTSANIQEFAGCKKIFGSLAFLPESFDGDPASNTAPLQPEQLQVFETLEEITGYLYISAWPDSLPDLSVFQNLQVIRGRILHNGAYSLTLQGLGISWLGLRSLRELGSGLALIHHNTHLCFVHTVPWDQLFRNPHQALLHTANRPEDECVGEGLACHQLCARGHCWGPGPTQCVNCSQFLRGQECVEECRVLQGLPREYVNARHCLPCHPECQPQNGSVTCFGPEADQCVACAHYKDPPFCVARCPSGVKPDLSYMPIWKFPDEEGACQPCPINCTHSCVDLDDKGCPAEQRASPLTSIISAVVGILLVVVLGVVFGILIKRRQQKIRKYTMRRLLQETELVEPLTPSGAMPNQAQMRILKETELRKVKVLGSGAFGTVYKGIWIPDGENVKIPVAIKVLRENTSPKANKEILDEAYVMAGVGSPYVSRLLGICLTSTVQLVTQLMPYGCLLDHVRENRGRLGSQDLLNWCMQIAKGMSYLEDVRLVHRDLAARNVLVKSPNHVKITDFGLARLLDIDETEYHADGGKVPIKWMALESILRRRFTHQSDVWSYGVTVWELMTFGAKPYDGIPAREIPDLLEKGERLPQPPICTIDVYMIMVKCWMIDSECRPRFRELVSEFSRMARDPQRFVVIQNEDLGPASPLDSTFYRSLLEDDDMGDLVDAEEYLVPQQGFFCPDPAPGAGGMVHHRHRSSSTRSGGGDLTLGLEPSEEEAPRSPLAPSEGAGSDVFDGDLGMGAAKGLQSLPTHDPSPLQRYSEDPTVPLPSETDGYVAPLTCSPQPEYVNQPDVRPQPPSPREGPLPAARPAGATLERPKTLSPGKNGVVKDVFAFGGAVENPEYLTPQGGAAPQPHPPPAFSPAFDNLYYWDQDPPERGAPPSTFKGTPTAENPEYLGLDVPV
# [4] = SK-BR-3 cell growth inhibitors, pilot screen, 24 h, human (AID 572;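 active means viability at or below 10% of carrier control in both of two separate runs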;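 further: compound exposure lasted between 18 and 24 h rather than exactly 24 h; 100% = carrier-treated control wells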); conditions: SK-BR-3 viability, CellTiter-Glo luminescence, at 10 µM, stronger effect = lower value
# [5] = HUVEC growth inhibition – cell-based, human, primary screen (AID 575;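 active means viability at or below 30% in both replicate assays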;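 further: 100% = median of untreated cell wells with 0.1% DMSO on each plate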); conditions: HUVEC proliferation, CellTiter-Glo luminescence, 72 h; at 10 µM; stronger effect = lower value
# Summary of the method: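 Assay system: primary human umbilical vein endothelial cells / Buffer or medium: endothelial basal medium with 2% FBS plus growth supplements / Compound dosing: one dose, 10 µM final, 0.1% DMSO / Timing: 72 h treatment at 37 °C / Signal: CTG luminescence / Benchmarks: 32 DMSO-only cell-control wells (high), 32 MePR drug-control wells (low) per plate / Plate: collagen-coated 384-well format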
# [6] = growth inhibitors of H69AR lung tumor, primary screen, human, duplicate replicates (AID 580;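 active means viability at or under a set limit in both replicates, limit being median viability minus 3 SD, cut at about 48% in these data, passing the limit was not always enough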;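 further: 100% = mean luminescence of untreated wells and 0% = no signal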); conditions: H69AR lung tumor cells viability, ATP luminescence, 72 h; at 10 µM; stronger effect = lower value
# [7] = reversal of MRP1-mediated doxorubicin resistance, pilot screen, H69AR cells, doxorubicin co-treatment (AID 601;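 active means viability loss from added drug above about 55%, and viability with drug at most 40%, in both replicates, limit read from the data, passing the limit was not always enough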); conditions: CellTiter-Glo, 72 h, at 10 µM; for differential viability (reversal): stronger effect = higher value
# [8] = 384-well plate pilot, post-Golgi transport modulator project, inhibition of yeast transport mutant growth (AID 636; in the data active means inhibition above about 31%); conditions: absorbance 615 nm, about 18 h, stronger effect = higher value
# [9] = growth suppression of yeast trafficking mutant, preliminary HTS, modulators of trafficking downstream of Golgi apparatus project, 1536-format plate, OD 615 nm (AID 637; in the data active means inhibition above about 30%); conditions: yeast transport mutant growth, absorbance 615 nm, 18 h; stronger effect = higher value
# [10] = H69AR cells + 2 uM doxorubicin, measured here: viability with 2 uM doxorubicin, stronger effect = lower value
# [11] = H69AR cells, compound alone cytotoxicity
SMILES,inhibition [1],viability [2],Her2 level [3],viability [4],viability [5],viability [6],differential viability (reversal) ([7]; H69AR cells + 2 uM doxorubicin),"viability [7, 10]","viability [7, 11]",inhibition [8],inhibition [9]
Cn1c(O)c(C=NCc2ccco2)c(=O)n(C)c1=O,0% (inactive),106%,96% (inactive),106% (inactive),96.8% (inactive),95.1% (inactive),5% (inactive),90.1%,95.1%,-4.53% (inactive),14.7% (inactive)
OCC12COC3c4ccccc4C(OC1)N32 (stereo not given),0% (inactive),110%,118% (inactive),110% (inactive),94% (inactive),97.3% (inactive),4.61% (inactive),92.7%,97.3%,-5.47% (inactive),-5.81% (inactive)
C[C@@]1(CO)[C@H](O)CC[C@@]2(C)[C@H]1CC[C@H]1C[C@@H]3C[C@@]12CC[C@]3(O)CO,0% (inactive),108%,81.5% (inactive),108% (inactive),49.2% (inactive),80.6% (inactive),-28.1% (inactive),109%,80.6%,–,–
O=C(Cn1c2c(c(-c3ccccc3Cl)cc1=O)CCC2)N1CCC2(CC1)OCCO2,6% (inactive),102%,115% (inactive),102% (inactive),108% (inactive),96.8% (inactive),-15.4% (inactive),112%,96.8%,-1.18% (inactive),-6.61% (inactive)
COc1ccc(C(=O)C(C)(C)NO)cc1,0% (inactive),108%,100% (inactive),108% (inactive),99.9% (inactive),86.5% (inactive),-2.28% (inactive),88.8%,86.5%,-6.49% (inactive),0.48% (inactive)
O=C(CN1C(=O)CN=C(c2ccccc2)c2ccccc21)NCc1ccco1,2% (inactive),98%,100% (inactive),98% (inactive),96.7% (inactive),80.4% (inactive),-1.24% (inactive),81.7%,80.4%,-3.42% (inactive),-5% (inactive)
CN1CCC(OC(=O)C2c3ccccc3Oc3ccccc32)CC1,2% (inactive),96.5%,96% (inactive),96.5% (inactive),64.3% (inactive),86.4% (inactive),0.945% (inactive),85.5%,86.4%,-0.39% (inactive),-5.16% (inactive)
Cc1cnn(C2CCN(C)CC2)c1N,0% (inactive),97%,96.5% (inactive),97% (inactive),102% (inactive),104% (inactive),5.52% (inactive),98.4%,104%,0.14% (inactive),-5.41% (inactive)
CC(C)C(=O)c1cn(Cc2ccccc2C#N)c2ccccc12,8% (inactive),98%,100% (inactive),98% (inactive),97% (inactive),82.8% (inactive),-7.5% (inactive),90.3%,82.8%,-4.53% (inactive),3.97% (inactive)
CCN1CCN(Cc2cc(Br)cc(OC)c2O)CC1,7% (inactive),93.5%,114% (inactive),93.5% (inactive),110% (inactive),94.2% (inactive),-2.88% (inactive),97.1%,94.2%,-3.2% (inactive),-6.19% (inactive)
CC1CCN2c3nc4ccccn4c(=O)c3CC3(C(=O)N(C)C(=O)N(C)C3=O)C2C1 (stereo not given),0% (inactive),101%,72.5% (inactive),101% (inactive),93% (inactive),93.5% (inactive),-8.53% (inactive),102%,93.5%,-1.32% (inactive),1.64% (inactive)
Oc1ccc(C2NCc3ccccc3-n3cccc32)cc1Cl (stereo not given),0% (inactive),98.5%,74.5% (inactive),98.5% (inactive),112% (inactive),83.8% (inactive),1.1% (inactive),82.7%,83.8%,-6.18% (inactive),-3.17% (inactive)
